Screening results deposited in PubChem by several laboratories.
UPR CHOP act = activators of apoptotic CHOP UPR arm, primary screen, cell-based, CHO-CHOP luciferase reporter, luminescence, uHTS; UPR activation; percent of tunicamycin response over DMSO baseline; activation, % at 10 µM; actives 0.34% (n = 330,000); AID 449763, 2010;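 active = at 10 µM dose, activation of 40% or more, normalized to positive control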;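 note: 100% = tunicamycin at 10 µg/mL and 0% = DMSO alone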
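measured by = luciferase luminescence | assay system = CHO-CHOP cells, stable luciferase reporter of PERK-eIF2a-CHOP signalling | amount = 500 reporter cells seeded per well | timing = 6 h compound exposure at 37 °C after overnight seeding | controls = positive tunicamycin 10 µg/mL, negative DMSO alone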
XBP1 UPR activ = activators of adaptive XBP1 UPR arm, primary screen, cell-based, CHO-XBP1 luciferase reporter, luminescence, uHTS. activation, % at 20 µM. AID 463104, 2010. IRE1-XBP1 UPR activation; percent of tunicamycin response, DMSO as zero. actives 0.33% (n = 330,000);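 active = versus positive control, 20 µM dose yields 30% or more activation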;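 note: 100% = tunicamycin at 10 µg/mL and 0% = DMSO only wells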
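Material: CHO cell line with stable XBP1 luciferase reporter; schedule: 16-18 h cell attachment at 37 °C, then 6 h compound exposure; signal: glow luminescence from Steady-Glo reagent; medium: serum-containing F12 medium, 10% FBS; benchmarks: tunicamycin 10 µg/mL and vehicle-only wells; read-out: percent activation relative to tunicamycin reference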
CHOP inh = inhibitors of CHOP promoter induction, primary screen, cell-based, unfolded protein response, luciferase reporter; inhibition, % at 10 µM; actives 3.8% (n = 220,000); CHO-K1 CHOP-promoter luciferase, tunicamycin-induced, 15-18 h;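 active = compounds that reduced the stress-induced luciferase reporter signal by more than about 70% of percent inhibition, limit read from the data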;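 note: 0% = tunicamycin plus vehicle and 100% = wells without tunicamycin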
A1 inh = caspase 3/7 activation in MEF A1-2A-BIM cells, primary screen, A1 inhibitor project, cell-based, luminescence, HTS; AID 2462, 2010; caspase activation, % (test concentration not listed); Caspase-Glo 3/7 luminescence, 3 h; percent of clofoctol response, vehicle zero; actives 0.066% (n = 330,000);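 active = over half of replicate activation scores above 10%, or exactly half above 10 with the replicate mean above 10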
Active calls of the source: *; nt = no result shown. The sample as a whole holds a higher share of hits than the screen did.

SMILES	UPR CHOP act	XBP1 UPR activ	CHOP inh	A1 inh
Cc1ccc(N2CCN(CC(O)COc3cccc4ccccc34)CC2)cc1 (stereo not drawn)	-0.7	1.2	86.0*	0.0
Cc1cccc(C)c1NC(=O)COC(=O)c1ccc(N2CCCC2)c([N+](=O)[O-])c1	0.8	-1.7	80.4*	-1.6
COc1ccc(/C=C/c2nc(N)nc(-c3ccccc3O)n2)cc1OC	2.8	8.7	79.2*	-0.2
O=C(CCC(=O)N1CCCC(Nc2ccccc2)C1)c1ccc(F)cc1 (stereo not drawn)	-0.3	-1.6	nt	0.7
O=C(CSc1nnc(-c2ccccc2)o1)Oc1ccc(Br)cc1	-1.7	-2.9	81.4*	-1.5
CCCCN1CCC(n2c(=O)[nH]c3ccccc32)CC1	nt	nt	-1.4	nt
COc1ccc(C(C)=O)cc1COC(=O)Cc1cc(OC)c(OC)c(OC)c1	-1.8	-0.5	nt	0.2
Cn1c(SCc2cccc([N+](=O)[O-])c2)nc2c(c1=O)SCC2	-1.1	-2.1	75.2*	-0.2
CCOc1ccc2oc(C(=O)OCC(=O)NC(=O)NC3CCCC3)c(C)c2c1	1.1	1.6	72.6*	-0.7
Cc1[nH]n(-c2ccc(Br)cc2)c(=O)c1C=Nc1ccc(S(=O)(=O)Nc2nccs2)cc1	1.7	-1.0	90.5*	-5.7
CC(C)(C)c1csc(NC(=O)c2ccncc2)n1	2.8	-2.4	-2.7	0.3
Cc1nnc(N2CCCC(C(=O)NCc3ccc(OC(C)C)cc3)C2)c2nn(-c3ccccc3)c(C)c12 (stereo not drawn)	2.2	-4.7	nt	-1.8
COc1cc(C(=O)Oc2cccc(Nc3ncnc4ccccc34)c2)cc(OC)c1OC	0.1	1.7	91.8*	-0.1
CCN(CC(=O)Nc1c(F)cccc1F)C(=O)/C=C/c1cn(Cc2ccccc2)nc1-c1cccnc1	-0.9	0.2	nt	-0.6
Cc1ccc(C(C)C)c(OCCCN(C)Cc2ccccc2)c1	1.0	-1.4	75.5*	0.1
Cc1ccccc1OCCC(=O)N(CC(C)C)c1c(N)n(Cc2ccccc2)c(=O)[nH]c1=O	0.1	-1.4	nt	-0.3
COc1ccc(CC(=O)N[C@@H](C)C(=O)N2CCC3(CC2)NCCc2[nH]cnc23)cc1	1.7	-2.3	nt	0.9
CN(Cc1cc([N+](=O)[O-])ccc1Cl)C(=O)C[n+]1ccccc1	1.0	-2.5	nt	-0.3
CC(C)[C@H](NC(=O)OC(C)(C)C)c1nnc(SCC(=O)Nc2ccc(Br)cc2)o1	1.0	-3.1	73.2*	0.3
COc1cc(/C=C/c2cc(OC(C)=O)c3ccccc3n2)c(OC(C)=O)c([N+](=O)[O-])c1	-3.5	0.1	86.7*	0.4
O=[N+]([O-])c1ccc(Oc2ccc(F)cc2)c2ccncc12	-4.8	-0.4	77.0*	-0.7
CC(C)c1ccccc1OCC(=O)NC1CCCc2ccccc21 (stereo not drawn)	3.5	0.6	75.5*	0.0
CCC(=O)N1CCc2cc(Br)cc(S(=O)(=O)N3CCCCC3CC)c21 (stereo not drawn)	0.0	-0.1	nt	-0.4
Oc1ccc(C(c2nnnn2C2CCCC2)N2CCc3ccccc3C2)cc1 (stereo not drawn)	0.8	0.6	88.1*	0.1
C=CCN(CC=C)CCOc1cccc(Oc2ccccc2)c1	1.6	2.8	87.0*	0.1
SMILES	UPR CHOP act	XBP1 UPR activ	CHOP inh	A1 inh
CCOC(=O)/C(C#N)=C/c1c(Oc2cc(C)cc(C)c2)nc2ccccn2c1=O	3.3	-2.5	30.2	0.2
CCn1c(=O)c2c(nc(SCC(=O)N3CCCC(C)C3)n2C)n(C)c1=O (stereo not drawn)	2.0	5.9	nt	-0.1
O=C(Cc1ccccc1)Nc1ccccc1N1CCCC1	2.1	-1.4	11.6	1.0
Cc1[nH]n(C(N)=S)c(=O)c1N=Nc1cccc(Cl)c1	0.8	-3.2	nt	-7.5
COc1nc(Nc2ccc([N+](=O)[O-])cc2)nc(NC2CCCCC2)n1	2.2	4.8	81.7*	1.4
N#C/C(=N/Nc1ccc(OC(F)(F)F)cc1)C(N)=S	11.0	5.1	73.9*	-2.1
CCCCCOc1ccc(C(=O)Nc2ccc(S(=O)(=O)Nc3cc(C)on3)cc2)cc1	0.9	-2.1	nt	0.4
N#Cc1ccc(C(=O)NNC(=O)c2ccncc2)cc1	0.1	-6.2	nt	0.0
CCOc1cc(NC(=O)C2CCCCC2)c(OCC)cc1NC(=O)c1ccco1	0.4	-2.1	83.9*	2.5
Cc1ccc(C)c(NC(=O)CN2C(=O)CC(C)S(=O)(=O)c3ccccc32)c1 (stereo not drawn)	-0.8	-0.9	nt	1.5
Cc1cc(N/N=C/c2cccc([N+](=O)[O-])c2)nc(-n2nc(C)cc2C)n1	-0.1	0.9	35.8	-0.8
COc1ccc(/C=N/Nc2nc(Nc3ccccc3)nc(N3CCCC3)n2)cc1[N+](=O)[O-]	39.3	13.3	83.5*	1.7
CCCc1ccc(OCc2ccc(C(=O)N3CCN(c4ccccn4)CC3)o2)c(OC)c1	-0.5	0.1	78.6*	0.6
Cc1ccc([N+](=O)[O-])cc1S(=O)(=O)Nc1cccc(S(=O)(=O)Nc2ccccc2C(=O)O)c1	2.2	-1.1	nt	1.1
CCOC(=O)c1nn(-c2ccc(OC)cc2)c(=O)c2c(N)scc12	-1.9	0.5	19.1	-0.7
CC1=C(C(=O)Nc2cc(-c3cccc(F)c3)[nH]n2)C2(CCCCC2)OC1=O	1.3	-2.2	82.0*	0.0
N#Cc1c(-c2ccc(F)cc2)cc(-c2cccnc2)nc1N	-0.2	5.3	88.2*	0.1
O=C(CCc1nc(-c2ccccc2)no1)Nc1cc(C(F)(F)F)ccc1Cl	7.1	-0.8	93.3*	-0.6
CCCNS(=O)(=O)c1ccc(Oc2ncc(C(F)(F)F)cc2Cl)cc1	-0.1	4.3	74.3*	-0.3
CCCSC1=N/C(=C\c2ccc3c(c2)OCO3)C(=O)S1	-0.8	2.6	56.7	-0.7
Cc1cccnc1NC(=O)c1cccc(S(=O)(=O)N2CCCc3ccccc32)c1	-0.3	-5.0	nt	-0.3
COc1cc(CNCCO)cc(Br)c1OCc1ccccc1Cl	-0.4	3.1	-30.1	0.2
COc1ccc(N2CCN(c3ncnc4c3cnn4-c3ccc(C)cc3C)CC2)cc1	4.2	-0.2	74.4*	-0.5
COc1ccc2cc3cc(C(=O)NCCN4CCN(c5ccccc5F)CC4)oc3nc2c1	1.0	4.9	53.9	2.1
COc1ccc(OC)c(NC(=O)COC(=O)CN2C(=O)NC3(CCCC3)C2=O)c1	-0.8	0.0	nt	-0.3
